≈ marks a conversion by molar mass, not a printed value.
Columns and labels:
[1] = Intrinsic clearance in rat liver microsomes at 1 uM incubated upto 40 mins; format: ADME, Microsome; conditions: read-out: CLH
[2] = Intrinsic clearance in human liver microsomes at 1 uM incubated upto 40 mins; format: ADME, Microsome; conditions: read-out: CLH
[3] = Stability of the compound at pH 7.4 by UHPLC-MS/MS analysis; format: physicochemical; conditions: buffer
[4] = Dissociation constant, pKa of compound; format: physicochemical
[5] = Half life in rat at 1 mg/kg,iv administered for 4 hrs; format: ADME, organism-based; conditions: in vivo
[6] = Solubility of compound; format: physicochemical
[7] = Clearance in rat at 1 mg/kg,iv administered for 4 hrs; format: ADME, organism-based; conditions: in vivo
[8] = Unbound brain-to-plasma concentration ratio in rat at 1 mg/kg,iv administered for 4 hrs; format: ADME, organism-based; conditions: brain and plasma (unbound), read-out: K(p,uu,brain)
[9] = Volume of distribution at steady state in rat at 1 mg/kg,iv administered for 4 hrs; format: ADME, organism-based; conditions: in vivo, read-out: Vdss
[10] = Drug concentration in rat brain at 80 mg/kg,ip administered for 24 hr by LC-MS/MS analysis; format: ADME, organism-based; conditions: in vivo
How it was run: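 Post-natal day 10 rats given 80 mg/kg I.P.; groups sacrificed 0.5−24 h after dosing. Cortical samples from each hemisphere taken for brain drug concentration and tau phosphorylation.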

[11] = Clearance in mouse at 1 mg/kg,iv administered for 4 hrs; format: ADME, organism-based; conditions: in vivo
[12] = Half life in mouse at 1 mg/kg,iv administered for 4 hrs; format: ADME, organism-based; conditions: in vivo
[13] = Volume of distribution at steady state in mouse at 1 mg/kg,iv administered for 4 hrs; format: ADME, organism-based; conditions: in vivo, read-out: Vdss

Row | CLint scaled at 1 µM [1] [mL/min/kg] | CLint scaled at 1 µM [2] [mL/min/kg] | Stability [3] [%] | SMILES | also measured
1 | 374 | 10 |  | CC(C)(O)C#Cc1cc2c(cn1)c(C1CC1)cn2-c1ccnc(N)n1 | 
2 | < 11 | < 5 | 99.3 | CN1CCC[C@@H](c2cn(-c3ccnc(N)n3)c3cc(C#CC(C)(C)O)ncc23)C1 | 
3 | 24 | < 5 | 82.7 | CC(C)(O)C#Cc1cc2c(cn1)CCN2c1ccnc(N)n1 | pKa [4]: 7.4
4 | 36 | < 5 | 99.9 | CC[C@](C)(O)C#Cc1cc2c(cn1)cnn2-c1ccnc(N)n1 | half-life [5]: 4.3 h; solubility [6]: 46 µg/mL (≈ 149 µM); clearance [7]: 17 mL/min/kg; Kp uu at 4 h [8]: 0.08; Vd [9]: 2.48 L/kg
5 | 69 | 21 | 100 | CC(C)(O)C#Cc1cc2c(ccn2-c2ccnc(N)n2)cc1F | 
6 | 27 | < 5 |  | CC(C)(O)C#Cc1cc2c(cn1)cnn2-c1ccnc(N)n1 | pKa [4]: 4.9
7 | 38 | 6 |  | CC(C)(O)C#Cc1cc2c(cn1)c(C1CCOCC1)cn2-c1ccnc(N)n1 | 
8 | 219 | 16 |  | CC[C@](C)(O)C#Cc1cc2c(ccn2-c2cc(OC)nc(N)n2)cn1 | Drug uptake [10]: Not Active; clearance [11]: 67 mL/min/kg; half-life [5]: 3.6 h; solubility [6]: 45 µg/mL (≈ 133 µM); clearance [7]: 62 mL/min/kg; Kp uu at 4 h [8]: 0.32; half-life [12]: 6 min; Vd [9]: 4.87 L/kg; Vd [13]: 0.474 L/kg
9 | 56 | 31 |  | COc1cc2ccn(-c3ccnc(N)n3)c2cc1C#CC(C)(C)O | 
10 | 42 | 19 |  | CC(C)(O)C#Cc1cc2c(ccn2-c2ccnc(N)n2)cn1 | pKa [4]: 5.7
11 | 155 | 11 | 99.7 | CC[C@](C)(O)C#Cc1cc2c(ccn2-c2ccnc(N)n2)cn1 | half-life [5]: 3.6 h; solubility [6]: 44 µg/mL (≈ 143 µM); clearance [7]: 64 mL/min/kg; Kp uu at 4 h [8]: 0.1; Vd [9]: 2.17 L/kg
12 | 62 | 10 |  | COc1nc(C#CC(C)(C)O)cc2c1ccn2-c1ccnc(N)n1 | 
13 |  |  | 100 | Cn1nc(-c2ccnc(N)n2)c2cc(C#CC(C)(C)O)ccc21 | 
14 | 42 | < 5 |  | CC(C)(O)C#Cc1cc2c(ccn2-c2ccnc(N)n2)c(N2CCOCC2)n1 | 
